# The source made the active and inactive calls. The rule behind the calls is not given here.
# Key:
# Plasmodium berghei [1] = experiment: Antimalarial activity against Plasmodium berghei KBG-173 infected in Swiss(CD-1) mouse assessed as survival at 1 mg/kg/day, po treated for 3 days measured on day 34; type: functional, organism-based
# Procedure, shortened: (§1)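 CD-1 mice, 5 weeks old, male or female, groups of five, infected with 5 × 10^4 P. berghei KBG-173 parasitized erythrocytes. Drug in 0.5% hydroxyethylcellulose/0.1% Tween 80, given orally once daily on days 3, 4 and 5 post-infection. Parasitemia from blood films on day +6. Read-out also includes increase in mean survival time over controls and survivors at day +34.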
# Plasmodium berghei [2] = experiment: Antimalarial activity Plasmodium berghei KBG-173 infected in Swiss(CD-1) mouse assessed as increase in mean survival time over control at 2 mg/kg, po pretreated 1 day before infection
# Leishmania donovani [3] = experiment: Antileishmanial activity against Leishmania donovani HU3 infected in mouse assessed as inhibition of parasites in liver at 5 mg/kg/day, po treated for 5 days administered 7 days postinfection measured after 14 days post-infection; type: functional
# Procedure, shortened: (§2)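 L. donovani HU3 amastigotes, 1 × 10^7 given IV to mice. From day 7 post-infection, dosed orally once daily for 5 days in 0.25% methylcellulose-10% ethanol; reference stibogluconate given SC. Mice killed at day 14 post-infection. Parasite burden counted on liver impression smears against untreated controls. ED50 from linear regression, with 95% confidence limits.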
# Plasmodium berghei [4] = experiment: Antimalarial activity against Plasmodium berghei KBG-173 infected in Swiss(CD-1) mouse assessed as parasitemia at 1 mg/kg/day, po treated for 3 days measured on day 6
# Pneumocystis carinii [5] = experiment: Antimicrobial activity against Pneumocystis carinii infected BALB/c mouse at 5 mg/kg/day, po after 21 days administered 4 weeks postinfection by Giemsa staining method; type: functional, organism-based
# Procedure, shortened: (§3)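 Female BALB/c mice, 6-8 weeks, immunosuppressed with dexamethasone […] in drinking water, then inoculated transtracheally with 10^6 P. carinii. From 4 weeks post-inoculation, drug given in drinking water for 3 weeks, 10 mice/group, intake monitored. Lung impression smears stained with Giemsa or methenamine silver, read blinded. Graded 0-5 on a log scale; group mean ± SE.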
# Plasmodium berghei [6] = experiment: Antimalarial activity Plasmodium berghei KBG-173 infected in Swiss(CD-1) mouse assessed as mean survival time at 2 mg/kg, po pretreated 2 days before infection; type: functional
# Procedure, shortened: (§4)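 CD-1 mice, 5 weeks old, male or female, groups of five, infected with 5 × 10^4 P. berghei KBG-173 parasitized erythrocytes. One 2 mg/kg oral dose given on a single day, from day −3 to +2 relative to inoculation. Controls untreated. Read-out is increase in mean survival time over controls and number alive at day +30.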
# Canis familiaris [7] = experiment: Toxicity in Beagle dog assessed as increase in methemoglobin level at 1.91 mg/kg/day, po; type: organism-based, Canis lupus familiaris; parameters: route oral; settings: in vivo
# Procedure, shortened: (§5)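 Beagle dogs, one male and one female per enantiomer, given 0.64 mg/kg/day (0.5 mg/kg base) orally for 4 days. After a 5-week washout the same dogs received 1.91 mg/kg/day for 4 days. Methemoglobin sampled from days −6 to 36. Each dog's values are mean of duplicate determinations.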
# Mus musculus = experiment: Toxicity in Leishmania donovani HU3 infected mouse at 100 mg/kg/day, po treated for 5 days administered 7 days postinfection; type: organism-based; parameters: route oral; settings: in vivo; procedure, shortened: as §2
# Plasmodium berghei [8] = experiment: Antimalarial activity against Plasmodium berghei KBG-173 infected in Swiss(CD-1) mouse assessed as mean survival time at 4 mg/kg/day, po treated for 3 days; type: functional; procedure, shortened: as §1
# Plasmodium berghei [9] = experiment: Antimalarial activity against Plasmodium berghei KBG-173 infected in Swiss(CD-1) mouse assessed as reduction in parasitemia at 4 mg/kg/day, po treated for 3 days measured on day 6; type: functional; parameters: scale not given: the % may be the effect or the level left; procedure, shortened: as §1
# Plasmodium berghei [10] = experiment: Antimalarial activity Plasmodium berghei KBG-173 infected in Swiss(CD-1) mouse assessed as survival at 2 mg/kg, po treated 1 day postinfection measured on day 30; type: functional, organism-based; parameters: dose 2 mg/kg; procedure, shortened: as §4
# Plasmodium berghei [11] = experiment: Antimalarial activity against Plasmodium berghei KBG-173 infected in Swiss(CD-1) mouse assessed as mean survival time at 1 mg/kg/day, po treated for 3 days; type: functional; procedure, shortened: as §1
# Canis familiaris [12] = experiment: Toxicity in Beagle dog assessed as increase in methemoglobin level at 1.91 mg/kg/day, po after 8 days; type: organism-based, Canis lupus familiaris; parameters: route oral; settings: in vivo, 192 h; procedure, shortened: as §5
# Plasmodium berghei [13] = experiment: Antimalarial activity against Plasmodium berghei KBG-173 infected in Swiss(CD-1) mouse assessed as mean survival time at 0.25 mg/kg/day, po treated for 3 days; type: functional; procedure, shortened: as §1
# Plasmodium berghei [14] = experiment: Antimalarial activity Plasmodium berghei KBG-173 infected in Swiss(CD-1) mouse assessed as survival at 2 mg/kg, po treated at day of infection measured on day 30; type: functional, organism-based; parameters: dose 2 mg/kg; procedure, shortened: as §4
# Pneumocystis carinii [15] = experiment: Antimicrobial activity against Pneumocystis carinii infected BALB/c mouse at 1 mg/kg/day, po after 21 days administered 4 weeks postinfection by methenamine silver nitrate staining method; type: functional, organism-based; procedure, shortened: as §3
# Pneumocystis carinii [16] = experiment: Antimicrobial activity against Pneumocystis carinii infected BALB/c mouse at 0.25 mg/kg/day, po after 21 days administered 4 weeks postinfection by methenamine silver nitrate staining method; type: functional, organism-based; procedure, shortened: as §3
# Leishmania donovani [17] = experiment: Antileishmanial activity against Leishmania donovani HU3 infected in mouse assessed as inhibition of parasites in liver at 10 mg/kg/day, po treated for 5 days administered 7 days postinfection measured after 14 days post-infection; type: functional; procedure, shortened: as §2
# Leishmania donovani [18] = experiment: Antileishmanial activity against Leishmania donovani HU3 infected in mouse assessed as inhibition of parasites in liver at 0.4 mg/kg/day, po treated for 5 days administered 7 days postinfection measured after 14 days post-infection; type: functional; procedure, shortened: as §2
# Plasmodium berghei [19] = experiment: Antimalarial activity Plasmodium berghei KBG-173 infected in Swiss(CD-1) mouse assessed as survival at 2 mg/kg, po pretreated 2 days before infection measured on day 30; type: functional, organism-based; parameters: dose 2 mg/kg; procedure, shortened: as §4
# Pneumocystis carinii [20] = experiment: Antimicrobial activity against Pneumocystis carinii infected BALB/c mouse at 5 mg/kg/day, po after 21 days administered 4 weeks postinfection by methenamine silver nitrate staining method; type: functional, organism-based; procedure, shortened: as §3
# Plasmodium berghei [21] = experiment: Antimalarial activity Plasmodium berghei KBG-173 infected in Swiss(CD-1) mouse assessed as mean survival time at 2 mg/kg, po treated at day of infection; type: functional; procedure, shortened: as §4
# Canis familiaris [22] = experiment: Toxicity in Beagle dog assessed as increase in methemoglobin level at 1.91 mg/kg/day, po after 6 days; type: organism-based, Canis lupus familiaris; parameters: route oral; settings: in vivo, 144 h; procedure, shortened: as §5
# Plasmodium berghei [23] = experiment: Antimalarial activity Plasmodium berghei KBG-173 infected in Swiss(CD-1) mouse assessed as survival at 2 mg/kg, po treated 2 day postinfection measured on day 30; type: functional, organism-based; parameters: dose 2 mg/kg; procedure, shortened: as §4
# Plasmodium berghei [24] = experiment: Antimalarial activity against Plasmodium berghei KBG-173 infected in Swiss(CD-1) mouse assessed as survival at 0.25 mg/kg/day, po treated for 3 days measured on day 34; type: functional, organism-based; procedure, shortened: as §1
# Plasmodium berghei [25] = experiment: Antimalarial activity Plasmodium berghei KBG-173 infected in Swiss(CD-1) mouse assessed as mean survival time at 2 mg/kg, po treated 2 day postinfection; type: functional; procedure, shortened: as §4
# Plasmodium berghei [26] = experiment: Antimalarial activity Plasmodium berghei KBG-173 infected in Swiss(CD-1) mouse assessed as mean survival time at 2 mg/kg, po pretreated 3 days before infection; type: functional; procedure, shortened: as §4
# Canis familiaris [27] = experiment: Toxicity in Beagle dog assessed as increase in methemoglobin level at 1.91 mg/kg/day, po after 2 days; type: organism-based, Canis lupus familiaris; parameters: route oral; settings: in vivo, 48 h; procedure, shortened: as §5
# Plasmodium berghei [28] = experiment: Antimalarial activity Plasmodium berghei KBG-173 infected in Swiss(CD-1) mouse assessed as mean survival time at 2 mg/kg, po treated 1 day postinfection; type: functional; procedure, shortened: as §4
# Pneumocystis carinii [29] = experiment: Antimicrobial activity against Pneumocystis carinii infected BALB/c mouse at 0.25 mg/kg/day, po after 21 days administered 4 weeks postinfection by Giemsa staining method; type: functional, organism-based; procedure, shortened: as §3
# Pneumocystis carinii [30] = experiment: Antimicrobial activity against Pneumocystis carinii infected BALB/c mouse at 1 mg/kg/day, po after 21 days administered 4 weeks postinfection by Giemsa staining method; type: functional, organism-based; procedure, shortened: as §3
# Plasmodium berghei [31] = experiment: Antimalarial activity against Plasmodium berghei KBG-173 infected in Swiss(CD-1) mouse assessed as parasitemia at 0.25 mg/kg/day, po treated for 3 days measured on day 6
# Plasmodium berghei [32] = experiment: Antimalarial activity Plasmodium berghei KBG-173 infected in Swiss(CD-1) mouse assessed as survival at 2 mg/kg, po pretreated 1 day before infection measured on day 30; type: functional, organism-based; parameters: dose 2 mg/kg; procedure, shortened: as §4
# Plasmodium berghei [33] = experiment: Antimalarial activity against Plasmodium berghei KBG-173 infected in Swiss(CD-1) mouse assessed as survival at 4 mg/kg/day, po treated for 3 days measured on day 34; type: functional, organism-based; procedure, shortened: as §1
smiles,measurement,setting,value
COc1cc(N[C@@H](C)CCCN)c2nccc(C)c2c1Oc1ccc(Cl)c(Cl)c1.O=C(O)CCC(=O)O,Activity,Plasmodium berghei [1],Active
same,ΔMST,Plasmodium berghei [2],0.6 days
same,inhibition in vivo at 5 mg/kg/day,Leishmania donovani [3],65%
same,Activity,Plasmodium berghei [4],27.4%
same,Activity,Pneumocystis carinii [5],Active
same,MST,Plasmodium berghei [6],0 days
same,Activity,Canis familiaris [7],Toxic
same,Activity,Mus musculus,Toxic
same,MST,Plasmodium berghei [8],11 days
same,Activity,Plasmodium berghei [9],1.1%
same,Activity,Plasmodium berghei [10],Active
same,MST,Plasmodium berghei [11],6 days
same,Activity,Canis familiaris [12],Toxic
same,MST,Plasmodium berghei [13],0 days
same,Activity,Plasmodium berghei [14],Active
same,Activity,Pneumocystis carinii [15],Active
same,Activity,Pneumocystis carinii [16],Active
same,inhibition in vivo at 10 mg/kg/day,Leishmania donovani [17],99.6%
same,inhibition in vivo at 0.4 mg/kg/day,Leishmania donovani [18],41.2%
same,Activity,Plasmodium berghei [19],Active
same,Activity,Pneumocystis carinii [20],Active
same,MST,Plasmodium berghei [21],3.4 days
same,Activity,Canis familiaris [22],Toxic
same,Activity,Plasmodium berghei [23],Active
same,Activity,Plasmodium berghei [24],Active
same,MST,Plasmodium berghei [25],1.2 days
same,MST,Plasmodium berghei [26],0 days
same,Activity,Canis familiaris [27],Toxic
same,MST,Plasmodium berghei [28],0 days
same,Activity,Pneumocystis carinii [29],Active
same,Activity,Pneumocystis carinii [30],Active
same,Activity,Plasmodium berghei [31],28.2%
same,Activity,Plasmodium berghei [32],Active
same,Activity,Plasmodium berghei [33],Active
